Measured values: ChEMBL document CHEMBL1121644, “N-(aminophenyl)oxamic acids and esters as potent, orally active antiallergy agents” (1981)
The source made the active and inactive calls. The calls are words filed in the database; no cut-off is given here.

Key:
[1] = test system: Rattus norvegicus; assay: Antiallergic property in passive cutaneous anaphylaxis (PCA) test in rats upon oral administration; type: functional
In short: (§1)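 Male Sprague-Dawley rats (200 g) were sensitized id on the shaved back with 0.05 mL of a 1:100 dilution of rat anti-ovalbumin IgE serum. After 48 h they were challenged iv with 1.0 mL of 0.8% ovalbumin containing 5 mg Evans blue, and killed 40 min later. Wheal area (mm²) was taken as the longest diameter times its perpendicular. ED50 is the dose halving wheal size versus control, from regression over at least four log-spaced doses with five rats per dose.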

[2] = test system: Rattus norvegicus; assay: Antiallergic property in passive cutaneous anaphylaxis (PCA) test in rats upon intraperitoneal administration; type: functional; conditions: for ED50: ip; in short: as §1
[3] = test system: Rattus norvegicus; assay: Percent inhibition of wheal size in passive cutaneous anaphylaxis (PCA) test at 50 mg/kg upon intraperitoneal administration; type: functional; conditions: ip
In short: (§2)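 Rats (male Sprague-Dawley, 200 g) were passively sensitized id with 0.05 mL of 1:100 IgE antiserum raised against ovalbumin. After a 48-h latency they were challenged iv with 0.8% ovalbumin (1.0 mL) plus 5 mg Evans blue. Skin was reflected 40 min later and stained wheals measured as longest diameter × perpendicular (mm²). Results are percent inhibition of wheal size versus control.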

[4] = test system: Rattus norvegicus; assay: Percent inhibition using passive cutaneous anaphylaxis (PCA assay) in rat at 1 mg/kg upon oral administration; type: functional; in short: as §2
[5] = test system: Rattus norvegicus; assay: Antiallergic property in passive cutaneous anaphylaxis (PCA) test in rats upon intraperitoneal administration; NA=Not active at 100 mg/kg; type: functional, organism-based; parameters: dose 100 mg/kg; in short: as §1
[6] = test system: Rattus norvegicus; assay: Antiallergic property in passive cutaneous anaphylaxis (PCA) test in rats upon oral administration; NA=Not active at 100 mg/kg; type: functional, organism-based; parameters: dose 100 mg/kg; in short: as §1
[7] = test system: Rattus norvegicus; assay: Percent inhibition of wheal size in passive cutaneous anaphylaxis (PCA) test at 50 mg/kg upon oral administration; type: functional; in short: as §2
[8] = test system: Rattus norvegicus; assay: Percent inhibition of wheal size in passive cutaneous anaphylaxis (PCA) test at 50 mg/kg (administered orally); type: functional; conditions: po; in short: as §2

Row | Structure (SMILES) | ED50 [1] [mg/kg] | ED50 [2] [mg/kg] | other results
1 | CCOC(=O)C(=O)Nc1cccc(N2CCOCC2)c1C#N | 6.3 | 1.2 | 
2 | CCOC(=O)C(=O)Nc1ccc([N+](=O)[O-])cc1C#N |  |  | inhibition in vivo at 50 mg/kg [3]: 33%
3 | CCOC(=O)C(=O)Nc1cccc(C(=O)OC)c1C#N | 0.8 | 1.2 | 
4 | CCOC(=O)C(=O)Nc1cccc(Cl)c1C#N |  |  | inhibition in vivo at 50 mg/kg [3]: 56%
5 | CCOC(=O)C(=O)Nc1cccc(OC(C)C)c1C#N | 1 | 2 | 
6 | CCOC(=O)C(=O)Nc1ccc(C(F)(F)F)c(N2CCOCC2)c1C#N | > 100 | 0.1 | 
7 | CC(C)Oc1cccc(NC(=O)C(=O)O)c1C#N |  |  | inhibition in vivo at 1 mg/kg [4]: 75.1%
8 | CCOC(=O)C(=O)Nc1cccc(Br)c1C#N |  |  | ED50 [5]: inactive
9 | CCOC(=O)C(=O)Nc1cccc(N2CCCCC2)c1C#N |  | 2.2 | ED50 [6]: inactive
10 | CCCNc1cccc(NC(=O)C(=O)[O-])c1C#N.[Na+] |  |  | % inhibition at 1 mg/kg [4]: 83.1%
11 | CCOC(=O)C(=O)Nc1cccc(N(C)C(C)C)c1C#N | 1.2 | 0.3 | 
12 | CCOC(=O)C(=O)Nc1cccc(N)c1C#N | 0.07 | 0.05 | 
13 | O=C([O-])c1cc(=O)c2c(OCC(O)COc3cccc4oc(C(=O)[O-])cc(=O)c34)cccc2o1.[Na+].[Na+] [CROMOLYN SODIUM] |  | 8 | ED50 [6]: inactive
14 | CCOC(=O)C(=O)Nc1cccc(N(CC)CC)c1C#N | 0.9 | 0.7 | 
15 | CCOC(=O)C(=O)Nc1cccc(NC)c1C#N | 0.1 | 0.2 | 
16 | CCOC(=O)C(=O)Nc1ccc(N)cc1C#N | 8.8 | 1 | 
17 | CN(C)c1cccc(NC(=O)C(=O)O)c1C#N |  |  | inhibition in vivo at 1 mg/kg [4]: 54.7%
18 | CCOC(=O)C(=O)Nc1cccc(C(C)C)c1C#N |  |  | inhibition in vivo at 50 mg/kg [7]: 18%; ED50 [5]: inactive
19 | CCOC(=O)C(=O)Nc1cccc(C)c1C#N | 4.6 | 5.3 | 
20 | CCCCNc1cccc(NC(=O)C(=O)[O-])c1C#N.[Na+] |  |  | % inhibition at 1 mg/kg [4]: 93.5%
21 | CCNc1cccc(NC(=O)C(=O)O)c1C#N |  |  | inhibition in vivo at 1 mg/kg [4]: 58.9%
22 | CCOC(=O)C(=O)Nc1cccc(F)c1C#N | 59 | 1.2 | 
23 | CCNc1cccc(NC(=O)C(=O)OCC)c1C#N | 0.03 | 0.03 | 

Row | Structure (SMILES) | ED50 [1] [mg/kg] | ED50 [2] [mg/kg] | other results
24 | COC(=O)c1cccc(NC(=O)C(=O)O)c1C#N |  |  | inhibition in vivo at 1 mg/kg [4]: 24.5%
25 | CCOC(=O)C(=O)Nc1cccc([N+](=O)[O-])c1C#N | 82 | 0.4 | 
26 | N#Cc1c(N)cccc1NC(=O)C(=O)O |  |  | inhibition in vivo at 1 mg/kg [4]: 21.2%
27 | CCOC(=O)C(=O)Nc1cccc(N2CCN(C)CC2)c1C#N.Cl | 10.3 | 0.04 | 
28 | Cc1cccc(NC(=O)C(=O)O)c1C#N |  |  | inhibition in vivo at 1 mg/kg [4]: 32.3%
29 | CCOC(=O)C(=O)Nc1cccc(N(C)CC)c1C#N | 0.5 | 0.3 | 
30 | CCOC(=O)C(=O)Nc1ccccc1C#N | 2.9 | 0.4 | 
31 | CCOC(=O)C(=O)Nc1cc(N(C)C)ccc1C#N | > 100 | 1.9 | 
32 | CCOC(=O)C(=O)Nc1ccc(N(C)C)cc1C#N | 2.4 | 1 | 
33 | CCCCNc1cccc(NC(=O)C(=O)OCC)c1C#N | 0.3 | 0.3 | 
34 | CCOC(=O)C(=O)Nc1cccc(N2CCCC2)c1C#N |  |  | inhibition in vivo at 50 mg/kg [3]: 83%; inhibition in vivo at 50 mg/kg [7]: 83%
35 | CCOC(=O)C(=O)Nc1cccc(S(C)(=O)=O)c1C#N |  |  | ED50 [5]: inactive
36 | N#Cc1c(NC(=O)C(=O)O)cccc1N1CCOCC1 |  |  | inhibition in vivo at 1 mg/kg [4]: 14.1%
37 | CCOC(=O)C(=O)Nc1cccc(OC)c1C#N | 55.5 | 5.3 | 
38 | CCCNc1cccc(NC(=O)C(=O)OCC)c1C#N | 0.7 | 0.5 | 
39 | CCOC(=O)C(=O)Nc1c(C#N)cccc1N(C)C |  |  | ED50 [5]: inactive
40 | CNc1cccc(NC(=O)C(=O)[O-])c1C#N.[Na+] | 0.07 |  | inhibition in vivo at 1 mg/kg [4]: 96%
41 | CCN(CC)c1cccc(NC(=O)C(=O)O)c1C#N |  |  | inhibition in vivo at 1 mg/kg [4]: 99.2%
42 | CCOC(=O)C(=O)Nc1cccc(N(C)C)c1C#N | 4.2 | 0.2 | 
43 | CCN(C)c1cccc(NC(=O)C(=O)O)c1C#N |  |  | inhibition in vivo at 1 mg/kg [4]: 56.3%
44 | CCCCCOc1cccc(NC(=O)C(=O)OCC)c1C#N |  |  | Inhibition [2]: 25%
45 | CCOC(=O)C(=O)Nc1cccc(NC(C)=O)c1C#N |  |  | inhibition in vivo at 50 mg/kg [3]: 91%; inhibition in vivo at 50 mg/kg [8]: 91%
